From PMC9279635 (Acta Pharmaceutica Sinica. B, 2021)

Assays:
[1] = system: bleomycin-induced pulmonary fibrosis; experiment: BLM induced mouse lung fibrosis; type: in vivo, mice (C57BL/6)
Outline: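 Bleomycin (1.7 U/kg) or saline is given intratracheally to mice. After 7 days, test compound is dosed once daily for 21 days (n = 6–9/group). Body weight is tracked over the period. On day 21, lung sections are stained with H&E, F4/80, Masson and COL-1, and H&E and Masson sections are scored. Data are mean ± SEM, analysed by one-way ANOVA with Fisher's LSD.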

KDR = KDR (Homo sapiens, UniProt P35968); experiment: ELISA kinase assay, KDR; type: biochemical; details: for inhibition at 0.1 µM: read-out: KDR inhibition @100 nmol/L
DDR2 = target: T1, DDR2 (Homo sapiens, UniProt Q16832); experiment: ELISA kinase assay, DDR2; type: biochemical; details: DDR2 IC50, two separate experiments
T1 sequence (Q16832 22-855): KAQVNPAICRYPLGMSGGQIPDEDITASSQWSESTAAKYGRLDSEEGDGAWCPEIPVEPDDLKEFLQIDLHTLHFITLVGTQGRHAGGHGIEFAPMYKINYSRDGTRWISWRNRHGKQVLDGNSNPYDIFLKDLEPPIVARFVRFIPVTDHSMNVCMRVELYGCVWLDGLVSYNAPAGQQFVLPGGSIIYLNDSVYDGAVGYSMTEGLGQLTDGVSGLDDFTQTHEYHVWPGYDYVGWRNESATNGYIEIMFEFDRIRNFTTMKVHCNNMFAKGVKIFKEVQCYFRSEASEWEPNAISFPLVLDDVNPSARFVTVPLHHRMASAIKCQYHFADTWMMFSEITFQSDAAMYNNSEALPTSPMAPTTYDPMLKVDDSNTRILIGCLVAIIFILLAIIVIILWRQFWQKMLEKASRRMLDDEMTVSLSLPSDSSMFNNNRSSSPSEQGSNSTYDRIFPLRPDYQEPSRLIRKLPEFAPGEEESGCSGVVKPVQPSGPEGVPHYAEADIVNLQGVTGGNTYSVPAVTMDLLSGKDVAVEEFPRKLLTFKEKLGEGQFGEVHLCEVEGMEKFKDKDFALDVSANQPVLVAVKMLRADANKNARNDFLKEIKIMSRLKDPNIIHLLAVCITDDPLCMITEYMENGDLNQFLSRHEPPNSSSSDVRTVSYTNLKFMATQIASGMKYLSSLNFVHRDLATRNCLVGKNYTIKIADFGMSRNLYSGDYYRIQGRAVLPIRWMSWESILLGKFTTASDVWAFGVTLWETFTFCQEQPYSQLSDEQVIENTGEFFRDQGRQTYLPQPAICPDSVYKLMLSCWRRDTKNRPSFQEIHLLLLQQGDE

DDR1 = DDR1 (Homo sapiens, UniProt Q08345); experiment: ELISA kinase assay, DDR1; type: biochemical
[2] = system: DDR2 phosphorylation in MRC-5; experiment: DDR2 phosphorylation in TGF-β stimulated MRC-5; type: cell-based; details: 1 μmol/L, MRC-5, 24 h TGF-β stimulation
Outline: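 Confluent MRC-5 fibroblasts are stimulated with TGF-β (5 ng/mL) and treated with a range of test compound concentrations for 24 h. Western blots are probed for phospho-DDR2, fibronectin, α-SMA, with GAPDH as loading control.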

Flt-3 = target: T2, Flt-3 (Homo sapiens, UniProt P36888); experiment: ELISA kinase assay, Flt-3; type: biochemical; details: for inhibition at 0.1 µM: read-out: Flt-3 inhibition@100 nmol/L; for inhibition at 0.01 µM: read-out: Flt-3 inhibition @10 nmol/L
T2 sequence (P36888 27-993): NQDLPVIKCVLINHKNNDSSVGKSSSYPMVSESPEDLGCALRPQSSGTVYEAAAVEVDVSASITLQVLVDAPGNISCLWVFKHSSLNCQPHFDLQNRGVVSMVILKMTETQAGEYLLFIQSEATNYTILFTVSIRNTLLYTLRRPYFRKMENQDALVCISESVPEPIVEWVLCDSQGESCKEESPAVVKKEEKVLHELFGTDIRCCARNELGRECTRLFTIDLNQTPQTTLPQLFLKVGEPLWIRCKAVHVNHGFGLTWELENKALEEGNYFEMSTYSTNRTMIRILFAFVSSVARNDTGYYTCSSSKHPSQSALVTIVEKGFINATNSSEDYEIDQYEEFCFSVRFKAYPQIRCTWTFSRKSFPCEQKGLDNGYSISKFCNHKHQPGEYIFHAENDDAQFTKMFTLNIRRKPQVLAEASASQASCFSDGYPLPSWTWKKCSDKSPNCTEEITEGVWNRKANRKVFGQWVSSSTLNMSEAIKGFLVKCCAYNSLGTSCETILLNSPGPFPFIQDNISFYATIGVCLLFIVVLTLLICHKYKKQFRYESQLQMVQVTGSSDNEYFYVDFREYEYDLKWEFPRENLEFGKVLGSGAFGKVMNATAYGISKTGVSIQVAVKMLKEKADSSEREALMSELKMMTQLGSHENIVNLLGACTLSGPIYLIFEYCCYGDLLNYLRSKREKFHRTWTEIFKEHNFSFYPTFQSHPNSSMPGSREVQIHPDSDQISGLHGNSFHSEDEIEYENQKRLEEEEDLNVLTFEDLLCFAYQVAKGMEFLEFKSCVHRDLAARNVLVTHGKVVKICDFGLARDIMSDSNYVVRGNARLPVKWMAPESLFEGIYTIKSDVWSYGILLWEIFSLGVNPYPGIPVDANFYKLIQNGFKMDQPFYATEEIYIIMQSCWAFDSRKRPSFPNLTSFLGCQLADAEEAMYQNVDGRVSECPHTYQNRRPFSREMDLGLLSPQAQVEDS

ABL = ABL (Homo sapiens, UniProt P00519); experiment: Kinase selectivity test, ABL; type: biochemical; details: 10 nmol/L
RET = RET (Homo sapiens, UniProt P07949); experiment: ELISA kinase assay, RET; type: biochemical; details: for inhibition at 0.01 µM: read-out: RET inhibition @10 nmol/L
Sequence of RET (P07949 29-1114): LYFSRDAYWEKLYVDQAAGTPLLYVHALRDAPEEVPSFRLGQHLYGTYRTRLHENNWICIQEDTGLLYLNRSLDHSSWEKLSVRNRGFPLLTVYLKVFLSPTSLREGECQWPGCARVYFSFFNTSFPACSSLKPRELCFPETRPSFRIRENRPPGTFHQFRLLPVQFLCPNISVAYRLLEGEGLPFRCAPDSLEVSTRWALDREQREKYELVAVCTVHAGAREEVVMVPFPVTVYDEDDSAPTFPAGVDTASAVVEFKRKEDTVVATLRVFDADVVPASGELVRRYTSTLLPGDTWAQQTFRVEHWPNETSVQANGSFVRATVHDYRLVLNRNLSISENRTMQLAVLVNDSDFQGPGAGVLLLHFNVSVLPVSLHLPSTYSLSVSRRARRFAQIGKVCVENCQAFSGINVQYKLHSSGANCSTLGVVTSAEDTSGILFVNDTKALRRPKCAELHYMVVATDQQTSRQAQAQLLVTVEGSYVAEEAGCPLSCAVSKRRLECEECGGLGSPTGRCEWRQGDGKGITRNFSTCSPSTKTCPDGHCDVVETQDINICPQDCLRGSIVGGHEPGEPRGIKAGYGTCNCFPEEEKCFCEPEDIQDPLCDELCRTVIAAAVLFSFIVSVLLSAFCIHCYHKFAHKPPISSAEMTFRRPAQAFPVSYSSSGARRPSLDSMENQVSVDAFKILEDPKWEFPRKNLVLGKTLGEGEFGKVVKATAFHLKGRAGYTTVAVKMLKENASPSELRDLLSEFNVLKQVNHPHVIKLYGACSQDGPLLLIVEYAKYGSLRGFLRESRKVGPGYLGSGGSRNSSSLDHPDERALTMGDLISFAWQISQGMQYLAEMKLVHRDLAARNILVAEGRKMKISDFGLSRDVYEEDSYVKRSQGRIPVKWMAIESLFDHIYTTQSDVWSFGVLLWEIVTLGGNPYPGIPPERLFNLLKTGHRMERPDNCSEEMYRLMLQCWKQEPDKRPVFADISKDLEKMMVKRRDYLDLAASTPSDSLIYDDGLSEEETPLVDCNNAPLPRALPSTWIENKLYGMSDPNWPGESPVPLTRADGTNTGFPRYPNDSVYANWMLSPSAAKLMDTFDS

Sequence of DDR1 (Q08345 19-913): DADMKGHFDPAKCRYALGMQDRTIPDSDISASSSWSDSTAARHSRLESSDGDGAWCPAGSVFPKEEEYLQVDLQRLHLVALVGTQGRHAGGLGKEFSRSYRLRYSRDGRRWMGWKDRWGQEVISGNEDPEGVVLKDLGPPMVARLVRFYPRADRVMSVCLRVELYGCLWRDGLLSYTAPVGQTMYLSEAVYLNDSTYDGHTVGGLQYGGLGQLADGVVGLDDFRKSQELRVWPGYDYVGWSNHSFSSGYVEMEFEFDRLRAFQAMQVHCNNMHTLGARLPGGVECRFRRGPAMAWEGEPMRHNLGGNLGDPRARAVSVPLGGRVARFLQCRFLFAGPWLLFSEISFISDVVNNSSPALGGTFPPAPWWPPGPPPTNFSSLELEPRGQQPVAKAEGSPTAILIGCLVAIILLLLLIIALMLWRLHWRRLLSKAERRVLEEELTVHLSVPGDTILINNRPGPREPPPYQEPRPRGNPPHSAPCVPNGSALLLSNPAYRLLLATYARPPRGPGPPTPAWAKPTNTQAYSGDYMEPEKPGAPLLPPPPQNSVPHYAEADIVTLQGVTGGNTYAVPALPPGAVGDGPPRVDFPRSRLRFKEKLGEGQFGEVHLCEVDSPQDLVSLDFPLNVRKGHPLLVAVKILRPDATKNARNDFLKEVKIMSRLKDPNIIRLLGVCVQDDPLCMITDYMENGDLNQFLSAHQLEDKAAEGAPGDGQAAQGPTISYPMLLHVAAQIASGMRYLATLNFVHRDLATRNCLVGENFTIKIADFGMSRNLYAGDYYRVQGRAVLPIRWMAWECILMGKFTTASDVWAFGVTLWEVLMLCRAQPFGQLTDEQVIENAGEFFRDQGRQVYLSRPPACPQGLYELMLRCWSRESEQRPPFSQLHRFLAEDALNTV
Sequence of KDR (P35968 20-1356): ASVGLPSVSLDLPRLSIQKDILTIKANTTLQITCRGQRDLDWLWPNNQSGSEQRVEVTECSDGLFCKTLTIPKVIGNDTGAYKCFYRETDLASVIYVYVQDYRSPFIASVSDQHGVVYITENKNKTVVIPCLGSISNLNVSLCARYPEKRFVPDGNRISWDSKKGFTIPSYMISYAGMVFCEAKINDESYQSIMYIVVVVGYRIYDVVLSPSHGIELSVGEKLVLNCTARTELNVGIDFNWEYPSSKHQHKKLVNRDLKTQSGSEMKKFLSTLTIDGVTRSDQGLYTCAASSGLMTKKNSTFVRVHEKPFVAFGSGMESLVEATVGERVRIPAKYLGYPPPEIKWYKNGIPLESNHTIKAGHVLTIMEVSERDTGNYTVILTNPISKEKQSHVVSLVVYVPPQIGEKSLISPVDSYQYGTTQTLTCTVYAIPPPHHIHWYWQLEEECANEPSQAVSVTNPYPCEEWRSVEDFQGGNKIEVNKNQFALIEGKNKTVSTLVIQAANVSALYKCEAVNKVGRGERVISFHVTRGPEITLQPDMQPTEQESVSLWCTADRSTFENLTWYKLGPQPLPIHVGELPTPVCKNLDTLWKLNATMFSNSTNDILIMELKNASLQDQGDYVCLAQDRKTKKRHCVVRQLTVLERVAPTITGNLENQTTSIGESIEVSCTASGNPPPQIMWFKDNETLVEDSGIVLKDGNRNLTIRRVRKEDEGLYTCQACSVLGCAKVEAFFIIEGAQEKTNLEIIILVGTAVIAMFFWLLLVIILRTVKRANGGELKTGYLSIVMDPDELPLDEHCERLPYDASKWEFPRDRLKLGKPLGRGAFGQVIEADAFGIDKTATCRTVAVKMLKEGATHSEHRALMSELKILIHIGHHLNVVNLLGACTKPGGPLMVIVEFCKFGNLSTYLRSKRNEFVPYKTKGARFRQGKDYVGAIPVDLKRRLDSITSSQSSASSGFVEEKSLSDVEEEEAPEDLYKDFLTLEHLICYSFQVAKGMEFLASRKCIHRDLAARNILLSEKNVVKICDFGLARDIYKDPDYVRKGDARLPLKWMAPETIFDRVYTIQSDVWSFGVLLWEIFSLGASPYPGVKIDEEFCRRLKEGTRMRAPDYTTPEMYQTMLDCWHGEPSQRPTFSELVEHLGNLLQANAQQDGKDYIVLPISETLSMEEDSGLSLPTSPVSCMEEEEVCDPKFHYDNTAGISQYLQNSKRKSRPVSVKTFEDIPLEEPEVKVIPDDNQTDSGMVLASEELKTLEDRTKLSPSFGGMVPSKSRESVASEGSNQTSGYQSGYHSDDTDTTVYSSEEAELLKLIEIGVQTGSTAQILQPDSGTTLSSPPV
Sequence of ABL (P00519 whole entry): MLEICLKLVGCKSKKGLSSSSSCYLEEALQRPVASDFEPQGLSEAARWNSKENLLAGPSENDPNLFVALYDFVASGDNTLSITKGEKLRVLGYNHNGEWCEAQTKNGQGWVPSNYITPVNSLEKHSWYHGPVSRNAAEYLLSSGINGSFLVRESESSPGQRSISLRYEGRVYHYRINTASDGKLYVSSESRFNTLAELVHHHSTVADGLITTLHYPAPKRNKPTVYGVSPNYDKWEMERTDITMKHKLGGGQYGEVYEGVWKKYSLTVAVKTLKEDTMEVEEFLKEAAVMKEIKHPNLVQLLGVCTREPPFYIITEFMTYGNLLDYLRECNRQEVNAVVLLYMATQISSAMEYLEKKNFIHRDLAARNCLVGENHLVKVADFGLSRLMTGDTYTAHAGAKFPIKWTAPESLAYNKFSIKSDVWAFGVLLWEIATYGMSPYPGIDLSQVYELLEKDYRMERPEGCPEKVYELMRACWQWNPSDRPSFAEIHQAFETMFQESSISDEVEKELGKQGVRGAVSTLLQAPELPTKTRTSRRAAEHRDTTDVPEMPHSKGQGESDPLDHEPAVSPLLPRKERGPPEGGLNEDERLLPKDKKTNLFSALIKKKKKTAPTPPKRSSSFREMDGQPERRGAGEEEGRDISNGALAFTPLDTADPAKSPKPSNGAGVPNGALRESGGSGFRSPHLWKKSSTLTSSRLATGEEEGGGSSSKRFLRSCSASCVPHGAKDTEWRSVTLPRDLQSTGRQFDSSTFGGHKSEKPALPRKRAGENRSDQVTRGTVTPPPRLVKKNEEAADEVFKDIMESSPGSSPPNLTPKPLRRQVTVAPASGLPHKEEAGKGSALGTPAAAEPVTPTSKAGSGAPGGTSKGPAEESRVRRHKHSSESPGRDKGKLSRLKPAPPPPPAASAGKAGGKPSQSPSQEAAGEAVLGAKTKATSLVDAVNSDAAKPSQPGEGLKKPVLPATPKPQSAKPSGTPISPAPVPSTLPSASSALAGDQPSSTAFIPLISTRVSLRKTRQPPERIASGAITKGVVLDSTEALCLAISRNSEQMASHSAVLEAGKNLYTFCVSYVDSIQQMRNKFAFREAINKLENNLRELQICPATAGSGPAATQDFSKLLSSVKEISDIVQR

## COC(=O)c1ccc2c(c1)NC(=O)/C2=C(\Nc1ccc(N(C)C(=O)CN2CCN(C)CC2)cc1)c1ccccc1 [nintedanib]
[1]; 60 mg/kg once daily
  weight of mice at the end of the treatment: 24.54 ± 2.09 g
[1]; BLM mice, 60 mg/kg
  weight recovery ratio: 12.93%
[1]; BLM mice, 60 mg/kg, vehicle 2.67 ± 0.57, scale 1–4
  Masson score: 1.89 ± 0.55

## Cc1ccc(NC(=O)C(C)c2cccc(C(F)(F)F)c2)cc1-c1ccc2nc(Nc3cnn(C)c3)ncc2c1 (stereo not drawn) [Compound 39, N-(4-Methyl-3-(2-((1-methyl-1H-pyrazol-4-yl)amino)quinazolin-6-yl)phenyl)-2-(3-(trifluoromethyl)phenyl)propanamide]
KDR
  inhibition at 0.1 µM: 70.2%

## Cc1ccc(C(=O)NCc2cccc(C(F)(F)F)c2)cc1-c1ccc2nc(Nc3cnn(C)c3)ncc2c1 [Compound 38, 4-Methyl-3-(2-((1-methyl-1H-pyrazol-4-yl)amino)quinazolin-6-yl)-N-(3-(trifluoromethyl)benzyl)benzamide]
KDR
  inhibition at 0.1 µM: 94%

## Cc1ccc(C(=O)Nc2cccc(C(F)(F)F)c2)cc1-c1ccc2nc(Nc3cnn(C4CC4)c3)ncc2c1 [Compound 24, 3-(2-((1-Cyclopropyl-1H-pyrazol-4-yl)amino)quinazolin-6-yl)-4-methyl-N-(3-(trifluoromethyl)phenyl)benzamide]
DDR2
  IC50: 2.8 ± 0.5 nM
DDR1
  IC50: 13.8 nM
[2]
  inhibition of DDR2 phosphorylation: high inhibitory activity

## Cc1ccc(C(C)NC(=O)c2cccc(C(F)(F)F)c2)cc1-c1ccc2nc(Nc3cnn(C4CC4)c3)ncc2c1 (stereo not drawn) [Compound 43, N-(1-(3-(2-((1-Cyclopropyl-1H-pyrazol-4-yl)amino)quinazolin-6-yl)-4-methylphenyl)ethyl)-3-(trifluoromethyl)benzamide]
DDR2
  IC50: 4.3 ± 1 nM
KDR
  inhibition at 0.1 µM: 26.9%

## O=C(Nc1cccc(C(F)(F)F)c1)c1ccc(C2CC2)c(-c2ccc3nc(Nc4cnn(C5CC5)c4)ncc3c2)c1 [Compound 36, 4-Cyclopropyl-3-(2-((1-cyclopropyl-1H-pyrazol-4-yl)amino)quinazolin-6-yl)-N-(3-(trifluoromethyl)phenyl)benzamide]
Flt-3
  inhibition at 0.1 µM: 0%
DDR1
  IC50: 16 nM
KDR; 10 nmol/L
  KDR inhibition ratio: over 50%
KDR
  inhibition at 0.1 µM: 100%
[2]
  inhibition of DDR2 phosphorylation: high inhibitory activity
ABL
  ABL inhibition ratio: over 50%

## Cc1ccc(NC(=O)Nc2cccc(C(F)(F)F)c2)cc1-c1ccc2nc(Nc3cnn(C)c3)ncc2c1 [Compound 37, 1-(4-Methyl-3-(2-((1-methyl-1H-pyrazol-4-yl)amino)quinazolin-6-yl)phenyl)-3-(3-(trifluoromethyl)phenyl)urea]
KDR
  inhibition at 0.1 µM: 89.3%

## COc1ccc(C(=O)Nc2cccc(C(F)(F)F)c2)cc1-c1ccc2nc(Nc3cnn(C)c3)ncc2c1 [Compound 33, 4-Methoxy-3-(2-((1-methyl-1H-pyrazol-4-yl)amino)quinazolin-6-yl)-N-(3-(trifluoromethyl)phenyl)benzamide]
DDR2
  IC50: 2.3 ± 0.5 nM
Flt-3
  inhibition at 0.1 µM: 59.7%
RET; read-out: RET inhibition @100 nmol/L
  inhibition at 0.1 µM: 41.3%

## CC(=O)N1CCN(Cc2cc(NC(=O)c3ccc(C)c(-c4ccc5nc(Nc6cnn(C)c6)ncc5c4)c3)cc(C(F)(F)F)c2)CC1 [Compound 28, N-(3-((4-Acetylpiperazin-1-yl)methyl)-5-(trifluoromethyl)phenyl)-4-methyl-3-(2-((1-methyl-1H-pyrazol-4-yl)amino)quinazolin-6-yl)benzamide]
DDR2
  IC50: 1.8 ± 0.1 nM
Flt-3
  inhibition at 0.01 µM: 92.4%
RET
  inhibition at 0.01 µM: 91.8%

## Cc1ccc(C(=O)Nc2cccc(C(F)(F)F)c2)cc1-c1ccc2cn[nH]c2c1 [Compound 7, 3-(1H-Indazol-6-yl)-4-methyl-N-(3-(trifluoromethyl)phenyl)benzamide]
DDR1
  IC50: 9.74 nM

## Cc1ccc(C(=O)Nc2cc(CN3CCN(C(C)C)CC3)cc(C(F)(F)F)c2)cc1-c1ccc2nc(Nc3cnn(C)c3)ncc2c1 [Compound 26, N-(3-((4-Isopropylpiperazin-1-yl)methyl)-5-(trifluoromethyl)phenyl)-4-methyl-3-(2-((1-methyl-1H-pyrazol-4-yl)amino)quinazolin-6-yl)benzamide]
DDR2
  IC50: 2.2 ± 0.3 nM
Flt-3
  inhibition at 0.01 µM: 90.1%
RET
  inhibition at 0.01 µM: 92.7%
